Assay results as given in ChEMBL document CHEMBL1140214, “Antitumor activity of new substituted 3-(5-imidazo[2,1-b]thiazolylmethylene)-2-indolinones and 3-(5-imidazo[2,1-b]thiadiazolylmethylene)-2-indolinones: selectivity against colon tumor cells and effect on cell cycle-related events” (2008).
The source made the active and inactive calls. The rule behind the calls is not given here.

Key:
HT-29 [1] = test: Cell cycle arrest in human HT-29 cells assessed as accumulation at G2/M phase at 2 uM after 24 hrs by flow cytometry; format: functional
Summary of the method: (§1)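 HT-29 cells were grown in RPMI 1640 with 10% FBS and 2 mM L-glutamine at 37 °C, 5% CO2, and treated 24 h after plating at 2 × 10^4 cells/cm^2. Exposure was 24 h at 0.5–2 µM test compound or 30 nM vincristine, with DMSO controls. Cells were stained with propidium iodide, RNase and NP-40 for 30 min in the dark, then DNA content was read by flow cytometry. Mean ± SEM, n=3.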

Melanoma cell = test: Antitumor activity against human Melanoma cells after 48 hrs by SRB assay; format: functional; conditions: for TGI: read-out: pTGI (converted)
Summary of the method: (§2)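 NCI 60-cell panel two-stage screen: a single-dose pass at 10^-5 M, then five-dose testing for active compounds. Compounds were dissolved in DMSO and tested at five 10-fold dilutions, the highest 10^-4 M (10^-3 M in some cases). Results are given as the negative log molar concentration at three end points: pGI50, pTGI (total growth inhibition) and pLC50. Means are panel-subtype averages.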

HT-29 [2] = test: Inhibition of cell proliferation in human HT-29 cells at 2 uM; format: functional, cell-based
Summary of the method: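 HT-29 cells in RPMI 1640 with 10% FBS were exposed to compound in fresh medium 24 h after plating, with DMSO controls. Cells were counted daily and viability was checked by Trypan blue exclusion.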

HT-29 [3] = test: Induction of apoptosis in human HT-29 cells assessed as caspase activity after 48 hrs by fluorimetric assay; format: functional, cell-based
Summary of the method: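 DEVDase (caspase) activity was measured fluorometrically in extracts of HT-29 cells treated for 24 or 48 h at the indicated concentrations.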

[4] = Antitumor activity against human CNS cancer cells after 48 hrs by SRB assay; format: functional, Cancer cell lines; conditions: for TGI: read-out: pTGI (converted); summary of the method: as §2
[5] = Antitumor activity against human renal cancer cells after 48 hrs by SRB assay; format: functional, Cancer cell lines; conditions: for GI50 / TGI: Homo sapiens, Cancer cell lines, 48 h; for TGI: read-out: pTGI (converted); summary of the method: as §2
NSCLC = test: Antitumor activity against human NSCLC cells after 48 hrs by SRB assay; format: functional; conditions: for GI50 / TGI: Homo sapiens, NSCLC, 48 h; for TGI: read-out: pTGI (converted); summary of the method: as §2
[6] = Antitumor activity against human Breast cancer cells after 48 hrs by SRB assay; format: functional, Cancer cell lines; conditions: for GI50 / TGI: Homo sapiens, Cancer cell lines, 48 h; for TGI: read-out: pTGI (converted); summary of the method: as §2
HT-29 [7] = test: Increase in cellular tubulin condensation in human HT-29 cells at 1 uM after 24 hrs using DAPI staining by immunofluorescence technique; format: functional, cell-based
Summary of the method: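 HT-29 cells on glass coverslips at 1 × 10^4 cells/cm^2 were treated 24 h at 1 µM, or with 30 nM vincristine. After fixation they were stained overnight at 4 °C with anti-α-tubulin mouse monoclonal, then 1 h at room temperature with FITC anti-mouse IgG, and counterstained with DAPI. Imaging was by laser scanning confocal microscopy.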

HT-29 [8] = test: Cell cycle arrest in human HT-29 cells assessed as accumulation at G2/M phase after 24 hrs by flow cytometry; format: functional, cell-based; summary of the method: as §1
[9] = Antitumor activity against human prostate cancer cells after 48 hrs by SRB assay; format: functional, Cancer cell lines; summary of the method: as §2
[10] = Antitumor activity against human Colon cancer cells after 48 hrs by SRB assay; format: functional, Cancer cell lines; conditions: for GI50 / TGI: Homo sapiens, Cancer cell lines, 48 h; for TGI: read-out: pTGI (converted); summary of the method: as §2
Leukemia cell = test: Antitumor activity against human Leukemia cells after 48 hrs by SRB assay; format: functional; conditions: for GI50 / TGI: Homo sapiens, Leukemia cell, 48 h; for TGI: read-out: pTGI (converted); summary of the method: as §2
[11] = Antitumor activity against human ovarian cancer cells after 48 hrs by SRB assay; format: functional, Cancer cell lines; conditions: for GI50 / TGI: Homo sapiens, Cancer cell lines, 48 h; for TGI: read-out: pTGI (converted); summary of the method: as §2
[12] = target: T1, Ornithine decarboxylase (Homo sapiens) (UniProt P11926); test: Inhibition of ornithine decarboxylase in human HT-29 cells assessed as release of radioactive CO2 from [14C-carboxyl] ornithine; format: cell-based
T1 sequence (whole entry): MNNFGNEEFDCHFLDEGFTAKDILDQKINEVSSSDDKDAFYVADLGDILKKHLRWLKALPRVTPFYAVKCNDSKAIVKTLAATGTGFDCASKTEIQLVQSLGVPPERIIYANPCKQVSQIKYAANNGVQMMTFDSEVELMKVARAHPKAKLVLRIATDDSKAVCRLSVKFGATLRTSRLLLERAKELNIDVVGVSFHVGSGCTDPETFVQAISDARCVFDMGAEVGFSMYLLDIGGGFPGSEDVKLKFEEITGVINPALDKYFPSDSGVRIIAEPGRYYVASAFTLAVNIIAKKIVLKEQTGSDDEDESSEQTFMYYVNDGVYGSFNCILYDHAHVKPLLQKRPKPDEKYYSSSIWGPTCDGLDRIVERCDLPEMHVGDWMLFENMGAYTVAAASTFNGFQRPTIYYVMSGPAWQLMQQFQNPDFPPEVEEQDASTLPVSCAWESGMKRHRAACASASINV
Summary of the method: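 Extracts were taken from HT-29 cells after 24 h exposure to the indicated concentrations of test compound or vincristine. ODC activity was read as 14CO2 released from [14C-carboxyl]ornithine. Mean ± SEM, n=3.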

HT-29 [13] = test: Cell cycle arrest in human HT-29 cells assessed as accumulation at G2/M phase at 30 nM after 24 hrs by flow cytometry; format: functional, cell-based; summary of the method: as §1
[14] = Homo sapiens, Melanoma cell, 48 h, read-out: pGI50 (converted)
[15] = Homo sapiens, Melanoma cell, 48 h
[16] = Homo sapiens, Cancer cell lines, 48 h, read-out: pGI50 (converted)
[17] = Homo sapiens, Cancer cell lines, 48 h

SMILES	GI50 (Melanoma cell; [14]) [µM]	TGI (Melanoma cell; [15]) [µM]	GI50 [4, 16] [µM]	TGI [4, 17] [µM]	GI [5] [µM]	GI50 [5] [µM]	TGI [5] [µM]	GI (NSCLC) [µM]	GI50 (NSCLC) [µM]	TGI (NSCLC) [µM]	GI [6] [µM]	GI50 [6] [µM]	TGI [6] [µM]	GI [9] [µM]	GI50 [9, 17] [µM]	GI [10] [µM]	GI50 [10] [µM]	TGI [10] [µM]	GI (Leukemia cell) [µM]	GI50 (Leukemia cell) [µM]	other results
COc1ccc2c(c1)/C(=C\c1c(C)nc3sc(C)nn13)C(=O)N2	6.31	69.2	2.51	38	6.17	6.17	91.2	5.37	5.37	56.2	2.63	2.63	75.9	3.89	3.89	0.69	0.692	41.7	1.15	1.15	Activity (HT-29 [1]): 58%; GI50 (Melanoma cell): 6.31 µM; Activity (HT-29 [2]): Active; Activity (HT-29 [3]): Active; GI50 [4]: 2.51 µM; Activity (HT-29 [7]): Active; Activity (HT-29 [8]): Dose-dependent effect; TGI (Leukemia cell): 38 µM; GI [11]: 5.01 µM; GI50 [11]: 5.01 µM; TGI [11]: 72.4 µM; Activity [12]: Dose-dependent effect
CC[C@]1(O)C[C@H]2CN(CCc3c([nH]c4ccccc34)[C@@](C(=O)OC)(c3cc4c(cc3OC)N(C=O)[C@H]3[C@@](O)(C(=O)OC)[C@H](OC(C)=O)[C@]5(CC)C=CCN6CC[C@]43[C@@H]65)C2)C1.O=S(=O)(O)O [VINCRISTINE SULFATE]	0.158	7.94	0.126	6.31	0.32	0.316	20	0.25	0.251	15.8	0.32	0.316	7.94	0.13	0.126	0.1	0.1	3.98	0.1	0.1	CC50 (Melanoma cell; Homo sapiens, Melanoma cell, 48 h, read-out: pLC50 (the source's name) (converted)): 251 µM; Activity (HT-29 [13]): Active; TGI ([9]; Homo sapiens, Cancer cell lines, 48 h, read-out: pTGI (converted)): 6.31 µM; TGI (Leukemia cell): 15.8 µM; GI [11]: 0.32 µM; GI50 [11]: 0.316 µM; TGI [11]: 20 µM; Activity [12]: Active
